Legend:
[1] = AUC (0 to infinity) in patient with hepatic insufficiency at 400 mg, po administered as single dose; format: ADME, organism-based; set-up: dose 400 mg, route oral, time infinity; conditions: human, plasma
Outline: (§1)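 Single 400-mg oral dose given fasted (fasting stated for the renal study). Assay: validated reverse-phase HPLC-MS/MS, LLOQ 2 ng/ml, range 2 to 1,000 ng/ml. AUC0-∞ = AUC0-last by linear/log trapezoid plus extrapolation. Cmax is read from the data. C12 is the nominal 12-h concentration. Values converted to nM (MW 444.4).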

[2] = Cmax in patient with hepatic insufficiency at 400 mg, po administered as single dose; format: ADME, organism-based; set-up: dose 400 mg, route oral; conditions: human, in vivo; outline: as §1
[3] = Plasma concentration in patient with hepatic insufficiency at 400 mg, po administered as single dose measured at 12 hrs post dose; format: ADME, organism-based; conditions: human, read-out: Activity; outline: as §1
[4] = Tmax in patient with hepatic insufficiency at 400 mg, po administered as single dose; format: ADME, organism-based; conditions: human, in vivo
Outline: (§2)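 Tmax is taken by inspection of the plasma concentration data, using nominal sampling times. Single 400-mg oral dose; plasma sampled from 0 to 72 h, or to 96 h in the hepatic study. Raltegravir is measured by validated reverse-phase HPLC-MS/MS (LLOQ 2 ng/ml).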

[5] = Primary phase half life in patient with hepatic insufficiency at 400 mg, po administered as single dose; format: ADME, organism-based; conditions: human, in vivo
Outline: (§3)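 Single 400-mg oral raltegravir dose, fasted (stated for study II); patients and matched healthy controls. Plasma sampled at 0–72 h (to 96 h in hepatic study only), quantified by validated reverse-phase HPLC-MS/MS (LLOQ 2 ng/ml), converted to nM (MW 444.4). Profiles fit biexponentially (Gauss-Newton, Levenberg-Hartley; weighting 1/predicted concentration²); each phase t1/2 = ln(2)/rate constant.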

[6] = Terminal half life in patient with hepatic insufficiency at 400 mg, po administered as single dose; format: ADME, organism-based; conditions: human, in vivo; outline: as §3
[7] = AUC (0 to infinity) in healthy human at 400 mg, po administered as single dose; format: ADME, organism-based; set-up: dose 400 mg, route oral, time infinity; conditions: plasma; outline: as §1
[8] = Cmax in healthy human at 400 mg, po administered as single dose; format: ADME, organism-based; set-up: dose 400 mg, route oral; conditions: in vivo; outline: as §1
[9] = Plasma concentration in healthy human at 400 mg, po administered as single dose measured at 12 hrs post dose; format: ADME, organism-based; conditions: read-out: Activity; outline: as §1
[10] = Primary phase half life in healthy human at 400 mg, po administered as single dose; format: ADME, organism-based; conditions: in vivo; outline: as §3
[11] = Terminal half life in healthy human at 400 mg, po administered as single dose; format: ADME, organism-based; conditions: in vivo; outline: as §3
[12] = AUC (0 to infinity) in patient with severe renal insufficiency at 400 mg, po administered as single dose; format: ADME, organism-based; set-up: dose 400 mg, route oral, time infinity; conditions: human, plasma; outline: as §1
[13] = Cmax in patient with severe renal insufficiency at 400 mg, po administered as single dose; format: ADME, organism-based; set-up: dose 400 mg, route oral; conditions: human, in vivo; outline: as §1
[14] = Plasma concentration in patient with severe renal insufficiency at 400 mg, po administered as single dose measured at 12 hrs post dose; format: ADME, organism-based; conditions: human, read-out: Activity; outline: as §1
[15] = Tmax in patient with severe renal insufficiency at 400 mg, po administered as single dose; format: ADME, organism-based; conditions: human, in vivo; outline: as §2
[16] = Primary phase half life in patient with severe renal insufficiency at 400 mg, po administered as single dose; format: ADME, organism-based; conditions: human, in vivo; outline: as §3
[17] = Terminal half life in patient with severe renal insufficiency at 400 mg, po administered as single dose; format: ADME, organism-based; conditions: human, in vivo; outline: as §3
Homo sapiens [18] = assay: Drug level in patient with severe renal insufficiency assessed as recovery of unchanged drug at 400 mg, po administered as single dose; format: ADME, organism-based; conditions: in vivo
Outline: (§4)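 Renal study, 10 patients plus 10 matched controls. Urine collected predose and at 0–4, 4–8, 8–12 and 12–24 h after a fasted 400-mg oral dose. Urine diluted and injected directly for HPLC-MS/MS (LLOQ 0.25 µg/ml, range 0.25–25 µg/ml). fe = total amount excreted unchanged ÷ dose × 100%. CLR = […] ÷ plasma AUC0-24.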

[19] = Renal clearance in patient with severe renal insufficiency at 400 mg, po administered as single dose; format: ADME, organism-based, Kidney; conditions: human, in vivo, read-out: CL_renal; outline: as §4
[20] = Renal clearance in healthy human at 400 mg, po administered as single dose; format: ADME, organism-based, Kidney; conditions: in vivo, read-out: CL_renal; outline: as §4
Homo sapiens [21] = assay: Ratio of Cmax in patient with hepatic insufficiency to Cmax in healthy human at 400 mg, po administered as single dose; format: ADME, organism-based; conditions: in vivo
Outline: (§5)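 Single 400-mg oral raltegravir dose to patients (moderate hepatic or severe renal insufficiency) and matched healthy controls; plasma raltegravir measured by HPLC-MS/MS. Cmax read by inspection, ln-transformed. Geometric mean ratio (patient/healthy) with 90% CI from ANCOVA least-squares means: population and sex fixed effects, age and BMI covariates.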

Homo sapiens [22] = assay: Ratio of plasma concentration in patient with hepatic insufficiency to plasma concentration in healthy human at 400 mg, po administered as single dose measured at 12 hrs post dose; format: ADME, organism-based; conditions: in vivo
Outline: (§6)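 Geometric mean ratio, patients/matched healthy controls, for AUC0-∞, Cmax and C12 after a single 400-mg oral dose. Data are natural-log transformed. 90% CIs come from ANCOVA least-squares means, with population and sex as fixed effects and age and BMI as covariates, then exponentiated. n = 8 per group.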

Homo sapiens [23] = assay: Ratio of Cmax in patient with severe renal insufficiency to Cmax in healthy human at 400 mg, po administered as single dose; format: ADME, organism-based; conditions: in vivo; outline: as §5
Homo sapiens [24] = assay: Ratio of plasma concentration in patient with hepatic insufficiency to plasma concentration in healthy human at 400 mg, po administered as single dose; format: ADME, organism-based; conditions: in vivo; outline: as §6
Homo sapiens [25] = assay: Toxicity in human assessed as headache at 400 mg, po administered as single dose; format: organism-based; conditions: in vivo
Outline: (§7)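 Safety assessed throughout each study by clinical and laboratory evaluations after a single 400-mg oral dose. Relatedness of adverse experiences to the drug was judged by the investigator.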

Homo sapiens [26] = assay: Toxicity in human assessed as mouth ulceration at 400 mg, po administered as single dose; format: organism-based; conditions: in vivo; outline: as §7

AUC(0-inf) [1]: 17.7 µM·h
Cmax [2]: 4.41 µM
concentration at 12 h [3]: 0.143 µM
Tmax [4]: 2.5 h
half-life [5]: 1.49 h
half-life [6]: 7 h
AUC(0-inf) [7]: 19.7 µM·h
Cmax [8]: 5.68 µM
concentration at 12 h [9]: 0.105 µM
half-life [10]: 1.1 h
half-life [11]: 9.3 h
AUC(0-inf) [12]: 16.8 µM·h
Cmax [13]: 3.85 µM
concentration at 12 h [14]: 0.135 µM
Tmax [15]: 3.5 h
half-life [16]: 1.38 h
half-life [17]: 17.2 h
fold change (FC) (Homo sapiens [18]): 0.5
CL renal [19]: 2.7 mL/min
CL renal [20]: 31.5 mL/min
Cmax (Ratio) (Homo sapiens [21]): 0.63
Activity (Homo sapiens [22]): 1.26 nM
Cmax (Ratio) (Homo sapiens [23]): 0.68
Activity (Homo sapiens [24]): 1.26 nM
SMILES: Cc1nnc(C(=O)NC(C)(C)c2nc(C(=O)NCc3ccc(F)cc3)c(O)c(=O)n2C)o1 [RALTEGRAVIR]
Activity (Homo sapiens [25]): Toxic
Activity (Homo sapiens [26]): Toxic
